Bioassay records as filed in PubChem.
rRNA inh HTS – inhibits bacterial ribosomal RNA function over humanized ribosomes. E. coli WT GFP vs humanized-ribosome RFP mutants, fluorescence, 24 h; hits give low values; DMSO median 0, no signal -100. GFP signal change (wild-type ribosome), % (concentration not given with the values). 350,000 compounds, 1.6% hits. AID 720706;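 active = significant combined selectivity score with lowered wild-type GFP, culture density cut under 30%, mutant RFP and density less affected; inactive = any of these conditions unmet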
SR-BI DiI inh – inhibitors of mouse SR-BI mediated HDL lipid uptake; inhibition, % at 12.5 µM; ldlA[mSR-BI] CHO cells, DiI-HDL uptake fluorescence, 3 h; Q61009; 320,000 compounds, 0.96% hits;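 active = mean replicate inhibition of at least 70% and a set share of replicates each scoring 70 or more; inconclusive = meets just one of the two criteria; inactive = fails both criteria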;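 also: 0% = median of neutral control wells and 100% = median of positive control wells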
PvdQ acylase – blocks Pseudomonas aeruginosa PvdQ acylase activity | inhibition, % at 10 µM | AID 488965 | 340,000 compounds, 0.063% hits | purified PvdQ acylase, fluorescence plate reader; in the data active = inhibition above about 30%, passing the limit was not always enough; inconclusive = no clear call, values can overlap the other calls;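 also: 0% = vehicle neutral wells and 100% = reference inhibitor wells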
dFosB act – mouse delta FosB homodimer activation; purified delta FosB, TAMRA-CDK5 oligo fluorescence polarization; percent of positive-control signal above neutral wells; activation, % at 25 µM; 340,000 compounds, 0.99% hits; AID 493131; P13346;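 active = mean activation above about 17%, with every replicate also reaching it, limit read from the data, passing the limit was not always enough; inconclusive = only one of the two conditions met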
Target sequence (P13346 whole entry, looked up): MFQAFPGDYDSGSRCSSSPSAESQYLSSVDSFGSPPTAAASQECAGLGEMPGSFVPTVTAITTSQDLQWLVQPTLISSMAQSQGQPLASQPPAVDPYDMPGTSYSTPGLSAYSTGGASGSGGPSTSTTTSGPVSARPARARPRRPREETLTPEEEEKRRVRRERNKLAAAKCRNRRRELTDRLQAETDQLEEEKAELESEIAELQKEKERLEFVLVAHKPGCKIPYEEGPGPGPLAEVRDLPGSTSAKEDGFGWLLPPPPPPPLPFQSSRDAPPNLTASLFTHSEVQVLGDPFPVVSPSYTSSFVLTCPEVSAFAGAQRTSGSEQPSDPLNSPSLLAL
SR-BI DiI-HDL act – SR-BI HDL lipid transfer activation; 320,000 compounds, 0.096% hits; AID 504775; CHO ldlA[mSR-BI] cells, DiI-HDL uptake fluorescence, 3 h; 100 = double the neutral-control signal; activation, % at 12.5 µM;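 active = mean replicate activation of at least 60% and every replicate at or above 60%; inconclusive = mean or all-replicate condition met, but not both; inactive = mean below 60% and not all replicates reaching 60%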;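 also: 0% = median plate neutral-control signal and 100% = twice that signal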
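Material – SR-BI-overexpressing, LDLR-lacking CHO cells · Medium – BSA-supplemented, HEPES-buffered Ham's F12, pH 7.4 · Doses – single concentration · Times – compound with DiI-HDL co-incubation, 3 h at 37 °C · Measured by – bottom-read fluorescence, 550/595 nm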
Xi reactivation – reactivates the inactive X chromosome in mouse fibroblasts | 360,000 compounds, 0.055% hits | AID 743238 | XiGFP mouse fibroblasts, % GFP-positive cells imaging, 3 d; cells co-treated with 5-aza-dC sensitizer; scaled so ellipticine positive control = 100% | activation, % at 7.58 µM;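 active = mean normalized replicate activation at least 10% and every replicate at or above 10%; inconclusive = only one of the two criteria met; inactive = mean below 10% and not all replicates reach 10%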;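 also: 0% = median of on-plate neutral control wells and 100% = ellipticine 6 µM median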
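System: XiGFP fibroblasts, SV40-immortalized. Medium: DMEM plus 5-aza-dC sensitizer. Doses: single point. Timing: 3 d treatment, 15 min room-temperature fixation. Control set: ellipticine 6 µM.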
Active calls of the source: *; u = inconclusive; x = not tested or not shown. In the library only some 2.6% were active in any assay of this set; here they are far more common.

SMILES	rRNA inh HTS	SR-BI DiI inh	PvdQ acylase	dFosB act	SR-BI DiI-HDL act	Xi reactivation
Cc1c(C(=O)N2CCOCC2)sc(NC(=O)C(C)C)c1C#N	10.0	-13.7	-11.4	6.2	13.7	0.0
COc1cc(/C=N/NC(N)=S)ccc1OCc1ccc(C)cc1	0.0	66.1	0.7	3.9	-66.1	0.0
O=C(Nc1nc2c(s1)CCCC2)c1cc(-c2ccccc2)nc2ccccc12	x	38.9	-3.7	-1.8	-38.9	0.2
CCCOC(=O)c1c(NC(=O)/C=C/c2cnn(C)c2C)sc(C(=O)OCC)c1C	x	76.4*	-2.6	-2.4	-76.4	x
O=C(O)C1CCCCC1C(=O)Nc1ccc(OCc2ccccc2)cc1 (configuration not stated)	-24.1*	-4.8	-4.0	-0.7	4.8	0.0
COc1ccc(CCNC(=O)c2ccncc2)cc1OC	x	-9.0	-10.3	-2.5	9.0	x
CC1CCCN(c2ccc3nc4ccccc4c(=O)n3n2)C1 (configuration not stated)	-18.4*	-35.5	-7.9	-13.5	35.5	0.7
Cn1ncc2c(N3CCC(Cc4ccccc4)CC3)ncnc21	-33.5	-16.4	-3.3	-3.9	16.4	0.3
CC(=O)N(C)c1ccc(N=Cc2c(O)ccc3ccccc23)cc1	11.5	7.2	15.6	-1.1	-7.2	0.1
Cc1ccc(NC(=O)CCn2cccc2)cc1F	x	45.4	-12.8	-4.4	-45.4	x
C[C@@H]1CCCCO[C@@H](CN(C)C(=O)Nc2ccc3c(c2)OCO3)[C@H](C)CN([C@@H](C)CO)C(=O)c2cc(NC(=O)C3CCCCC3)ccc2O1	1.6	x	x	x	x	0.5
CCC(C)NC(=O)c1ccc(C)c(NC(=O)C2=C(C)OCCS2)c1 (configuration not stated)	7.9	16.8	-6.9	3.2	-16.8	0.0
CCC/C(=N\NC(=O)c1ccc(OC)c(OC)c1)c1ccccc1	8.3	x	-12.9	-7.9	x	0.0
NC(=S)NN=C1CCC2(CCCCC2)CC1	3.7	84.9*	-13.1	6.7	-84.9	0.0
Cn1cc(CNCc2cn(C)nc2-c2ccc(C3CCCCC3)cc2)cn1	-20.3*	-11.4	4.2	-7.2	11.4	-0.1
CCOc1nc(-c2ccccc2)ccc1-c1noc(-c2ccco2)n1	x	37.2	-5.3	-8.5	-37.2	x
Cc1c(NC(=O)C(=O)/C=C(\O)c2ccc(Cl)cc2)c(=O)n(-c2ccccc2)n1C	x	-27.2	7.2	-6.7	27.2	0.2
Cc1cc(/C=C\c2ccc3cc(N(C)C)ccc3[n+]2C)c(C)n1-c1ccccc1	x	-166.2	-5.4	6.8	166.2*	x
COc1ccc(Nc2nnc(-c3ccc(C(=O)NCCO)cc3)c3ccccc23)cc1	-19.5	59.4	6.4	-6.5	-59.4	0.1
CCOc1ccc(CC(=O)Nc2cccc(-c3ccc4nnc(C)n4n3)c2)cc1	-34.0*	45.6	-13.6	89.2*	-45.6	0.1
COc1ccc(-c2csc(Nc3ccc(S(N)(=O)=O)cc3)n2)cc1	x	-107.9	-4.7	-2.7	107.9*	x
CC(C)NC(=O)C1(C)CCN1Cc1ccc(-c2ccccc2)cc1 (configuration not stated)	-0.6	x	x	x	x	-0.1
O=C(Nc1cccc(-c2nc3ccccc3s2)c1)c1cccs1	x	30.6	-10.0	-25.1	-30.6	0.0
CCCOc1cccc(-c2cc(C(=O)NN)c3ccccc3n2)c1	x	84.4*	-4.9	-9.0	-84.4	-0.2
CCOC(=O)C1CSCCS(=O)(=O)N1Cc1cc(F)ccc1Br (configuration not stated)	-33.5*	x	x	x	x	-0.2
SMILES	rRNA inh HTS	SR-BI DiI inh	PvdQ acylase	dFosB act	SR-BI DiI-HDL act	Xi reactivation
COc1ccc(NC(=O)Cn2nnc(C(=O)NCCc3ccccc3)c2N)c(OC)c1	-8.8	40.2	-0.1	9.5	-40.2	0.7
COc1ccc(C(=O)C=CNNC(=O)c2ccc(Cl)cc2)cc1	2.3	95.5*	-7.5	2.8	-95.5	0.0
COc1ccccc1-n1c(CCC(=O)O)ccc1-c1ccccc1	10.5	-17.4	-13.6	7.1	17.4	0.2
CCN(Cc1nc2cc(Cl)ccc2c(=O)[nH]1)C(=O)COc1ccccc1Cc1ccccc1	x	2.3	-14.3	-10.8	-2.3	0.0
O=C(NC1CCOC1)c1ccc(OC2CCN(CCc3ccccc3)CC2)cc1 (configuration not stated)	9.5	x	-3.0	-9.4	x	-0.1
CCN1/C(=C2\OC(=S)N(C)C2=O)Sc2ccccc21	x	1.5	-10.8	1.8	-1.5	x
COc1ccc(OC)c(NS(=O)(=O)c2ccc(NC(C)=O)cc2)c1	x	-2.8	-10.0	-7.8	2.8	x
Cc1n(Cc2ccccc2)c2ccccc2[n+]1Cc1ccccc1	-33.7*	-6.3	6.6	0.5	6.3	0.1
Cc1ccc(-n2c(C)cc(C3N=C(N)Nc4nc5ccccc5n43)c2C)c(C)c1 (configuration not stated)	5.9	27.0	-14.0	64.6*	-27.0	x
Cc1ccc(NC2=C(C(=O)c3ccccc3)N(C)S(=O)(=O)c3ccccc32)cc1	x	21.3	-0.9	-10.1	-21.3	x
O=C(N/N=C/c1ccc2c(c1)OCO2)c1ccc2c(c1)OCCO2	x	2.1	-9.3	5.1	-2.1	1.0
C/C(=N\NC(=O)c1ccc(CN2CCOCC2)cc1)c1cccc([N+](=O)[O-])c1	17.1	37.1	2.3	-1.3	-37.1	0.3
CCOc1ccccc1Nc1nc(-c2sc(NC(=O)c3cccc(Cl)c3)nc2C)cs1	2.4	103.8*	-6.1	5.6	-103.8	0.1
Cc1nc(NC(=O)c2ccccc2)sc1-c1csc(NCCc2ccccc2)n1	x	76.2*	4.5	-7.2	-76.2	x
Cc1cccc2c1-c1sc(C(=O)Nc3cccc([N+](=O)[O-])c3C)cc1CO2	-6.8	72.6*	10.7	2.7	-72.6	0.1
C[C@@H]1ON(C)[C@H]2C[C@H]3c4[nH]c5c(-c6ccccc6)cccc5c4CCN3C[C@@H]12	-25.9*	x	x	x	x	-0.1
NC(=O)NOCc1ccccc1	24.5	-26.3	-0.3	-2.4	26.3	0.0
COc1ccccc1N(CC(=O)NCCSCc1ccccc1)S(=O)(=O)c1ccccc1	-14.9*	x	x	x	x	-0.3
CN(C)CC(=O)Nc1ccc2c(c1)[C@@H]1C[C@H](CC(=O)NCc3cccc(F)c3)O[C@@H](CO)[C@@H]1O2	3.9	x	x	x	x	0.0
CC1(C)C2CCC13CS(=O)(=O)N[C@@H]3C2 (some centres not stated)	x	-117.8	-14.6	7.5	117.8*	x
COc1ccccc1NC(=O)COc1ccc2ccccc2c1	-31.4*	-7.3	-9.2	-2.7	7.3	0.4
